{"source": "ChEMBL document CHEMBL4118152", "about": "“Discovery of Potent and Selective Periphery-Restricted Quinazoline Inhibitors of the Cyclic Nucleotide Phosphodiesterase PDE1” (J Med Chem, 2018)", "key": {"BCRP (ABCG2)": {"target": "BCRP (ABCG2) (Homo sapiens, UniProt Q9UNQ0)", "test": "Substrate activity at BCRP (unknown origin) assessed as efflux ratio", "conditions": "not told"}, "[1]": {"test": "Fraction unbound in Wistar Hannover rat brain at 1 mg/kg, sc measured at 4 hrs post dose by LC-MS/MS analysis", "format": "ADME, organism-based", "conditions": "in vivo, BLD = below limit of detection"}, "Homo sapiens [2]": {"species": "Homo sapiens", "test": "Selectivity ratio of IC50 for full length recombinant human PDE3A1 to IC50 for full length recombinant human PDE1B1", "summary_of_the_method": "(§1)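 IC50s were measured against recombinant PDEs, all human except PDE6A (bovine). Each enzyme was given its appropriate cAMP or cGMP substrate at below 1/3 of its Km. IC50s are the mean of n = 3 or more. The selectivity ratio is the IC50 for the other PDE divided by the IC50 for PDE1B1 or PDE1A.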"}, "[3]": {"target": "Alpha-2A adrenergic receptor (Homo sapiens) (UniProt P08913)", "sequence (P08913 whole entry)": "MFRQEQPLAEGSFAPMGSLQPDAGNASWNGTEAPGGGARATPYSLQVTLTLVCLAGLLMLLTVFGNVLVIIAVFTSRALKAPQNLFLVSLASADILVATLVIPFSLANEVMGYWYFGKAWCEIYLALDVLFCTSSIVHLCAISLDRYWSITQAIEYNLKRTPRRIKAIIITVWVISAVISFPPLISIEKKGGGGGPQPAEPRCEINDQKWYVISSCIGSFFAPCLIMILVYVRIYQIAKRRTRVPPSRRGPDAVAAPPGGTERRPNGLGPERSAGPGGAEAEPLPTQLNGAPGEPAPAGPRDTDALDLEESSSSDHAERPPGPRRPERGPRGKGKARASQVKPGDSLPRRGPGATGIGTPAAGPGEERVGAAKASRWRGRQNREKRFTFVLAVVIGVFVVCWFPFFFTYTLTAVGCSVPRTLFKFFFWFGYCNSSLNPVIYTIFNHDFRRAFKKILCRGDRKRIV", "test": "Inhibition of human alpha2A receptor at 10 uM relative to control"}, "[4]": {"target": "Angiotensin-converting enzyme (Homo sapiens) (UniProt P12821)", "sequence (P12821 whole entry)": "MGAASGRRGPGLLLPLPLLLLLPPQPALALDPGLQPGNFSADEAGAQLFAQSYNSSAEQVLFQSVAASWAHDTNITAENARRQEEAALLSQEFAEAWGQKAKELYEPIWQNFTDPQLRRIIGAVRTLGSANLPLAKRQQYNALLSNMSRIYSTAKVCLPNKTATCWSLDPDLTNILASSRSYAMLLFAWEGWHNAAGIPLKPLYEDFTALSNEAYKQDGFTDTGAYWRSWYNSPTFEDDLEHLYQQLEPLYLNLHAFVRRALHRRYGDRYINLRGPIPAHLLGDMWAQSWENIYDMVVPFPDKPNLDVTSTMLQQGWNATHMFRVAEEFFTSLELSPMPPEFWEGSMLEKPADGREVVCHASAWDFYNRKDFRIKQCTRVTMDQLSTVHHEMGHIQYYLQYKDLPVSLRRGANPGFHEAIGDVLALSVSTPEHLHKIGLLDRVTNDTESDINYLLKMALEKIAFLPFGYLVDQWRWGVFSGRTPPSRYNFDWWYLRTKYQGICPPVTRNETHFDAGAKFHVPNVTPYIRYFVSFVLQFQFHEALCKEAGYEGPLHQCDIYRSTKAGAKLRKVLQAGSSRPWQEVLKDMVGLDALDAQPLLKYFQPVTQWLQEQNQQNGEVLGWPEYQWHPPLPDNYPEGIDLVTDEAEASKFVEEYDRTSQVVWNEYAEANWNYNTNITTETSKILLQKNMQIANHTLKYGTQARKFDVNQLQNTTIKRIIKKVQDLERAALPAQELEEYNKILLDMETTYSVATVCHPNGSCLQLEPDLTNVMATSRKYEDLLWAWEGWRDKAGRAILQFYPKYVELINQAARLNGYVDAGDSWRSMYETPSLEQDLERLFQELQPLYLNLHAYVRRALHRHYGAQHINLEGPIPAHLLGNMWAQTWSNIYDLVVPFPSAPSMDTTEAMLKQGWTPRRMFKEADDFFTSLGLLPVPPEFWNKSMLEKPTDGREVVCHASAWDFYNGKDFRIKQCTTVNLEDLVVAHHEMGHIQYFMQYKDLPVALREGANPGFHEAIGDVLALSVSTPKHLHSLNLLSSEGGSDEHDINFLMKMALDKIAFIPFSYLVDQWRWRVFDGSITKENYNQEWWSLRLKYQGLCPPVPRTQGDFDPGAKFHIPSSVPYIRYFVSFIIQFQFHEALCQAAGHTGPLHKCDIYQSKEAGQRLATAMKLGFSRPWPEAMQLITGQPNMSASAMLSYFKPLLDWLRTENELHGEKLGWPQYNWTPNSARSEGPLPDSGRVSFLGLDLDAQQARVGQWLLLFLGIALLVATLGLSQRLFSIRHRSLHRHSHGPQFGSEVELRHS", "test": "Inhibition of recombinant human Acetylcholinesterase using acetylthiocholine as substrate at 10 uM after 30 mins by spectrophotometric method relative to control"}, "[5]": {"target": "Alpha-2B adrenergic receptor (Homo sapiens) (UniProt P18089)", "sequence (P18089 whole entry)": "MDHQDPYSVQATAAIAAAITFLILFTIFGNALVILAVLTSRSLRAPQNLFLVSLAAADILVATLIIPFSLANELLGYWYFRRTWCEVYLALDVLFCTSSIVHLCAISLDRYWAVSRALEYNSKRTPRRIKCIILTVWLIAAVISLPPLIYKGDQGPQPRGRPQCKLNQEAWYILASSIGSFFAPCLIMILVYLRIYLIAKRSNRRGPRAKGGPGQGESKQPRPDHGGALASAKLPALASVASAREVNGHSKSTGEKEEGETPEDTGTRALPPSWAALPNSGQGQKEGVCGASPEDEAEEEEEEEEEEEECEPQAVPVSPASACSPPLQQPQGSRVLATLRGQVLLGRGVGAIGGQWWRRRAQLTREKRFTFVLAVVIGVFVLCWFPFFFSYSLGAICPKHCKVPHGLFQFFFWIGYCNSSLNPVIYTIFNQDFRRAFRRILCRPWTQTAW", "test": "Inhibition of human alpha2B receptor at 10 uM relative to control"}, "Rattus norvegicus [6]": {"species": "Rattus norvegicus", "test": "Inhibition of rat brain AMPA receptor assessed as [3H]AMPA uptake at 10 uM after 60 mins by scintillation counting analysis relative to control"}, "[7]": {"test": "Ratio of fraction unbound in Wistar Hannover rat brain to plasma at 1 mg/kg, sc measured at 0.5 hrs post dose by LC-MS/MS analysis", "format": "ADME, organism-based", "conditions": "in vivo"}, "Homo sapiens [8]": {"species": "Homo sapiens", "test": "Selectivity ratio of IC50 for full length recombinant human PDE5A1 to IC50 for full length recombinant human PDE1A", "summary_of_the_method": "as §1"}, "[9]": {"target": "Sodium-dependent noradrenaline transporter (Homo sapiens) (UniProt P23975)", "test": "Inhibition of human norepinephrine transporter at 10 uM relative to control"}, "[10]": {"test": "Drug uptake in Wistar Hannover rat cerebrospinal fluid at 1 mg/kg, sc measured at 4 hrs post dose by LC-MS/MS analysis", "format": "ADME, organism-based", "conditions": "in vivo, BLD = below limit of detection", "summary_of_the_method": "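Rats were dosed subcutaneously at 1 mg/kg. CSF, plasma and brain were sampled at 0.5, 1, 2 and 4 h post dose and analysed for drug concentration. Values are means at each time point.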"}, "[11]": {"test": "Fraction unbound in Wistar Hannover rat plasma at 1 mg/kg, sc measured at 2 hrs post dose by LC-MS/MS analysis", "format": "ADME, organism-based", "conditions": "in vivo"}, "Homo sapiens [12]": {"species": "Homo sapiens", "test": "Selectivity ratio of IC50 for full length recombinant human PDE10A1 to IC50 for full length recombinant human PDE1B1", "summary_of_the_method": "as §1"}, "[13]": {"target": "Gastrin/cholecystokinin type B receptor (Homo sapiens) (UniProt P32239)", "test": "Inhibition of human cholecystokinin CCK2 receptor at 10 uM relative to control"}, "[14]": {"target": "Angiotensin-converting enzyme (Homo sapiens) (UniProt P12821)", "test": "Inhibition of human angiotensin converting enzyme at 10 uM relative to control"}, "[15]": {"target": "D(2) dopamine receptor (Homo sapiens) (UniProt P14416)", "test": "Inhibition of dopamine D2 receptor (unknown origin) at 10 uM relative to control"}, "Homo sapiens [16]": {"species": "Homo sapiens", "test": "Selectivity ratio of IC50 for full length recombinant human PDE5A1 to IC50 for full length recombinant human PDE1B1", "summary_of_the_method": "as §1"}, "[17]": {"target": "Androgen receptor (Homo sapiens) (UniProt P10275)", "sequence (P10275 whole entry)": "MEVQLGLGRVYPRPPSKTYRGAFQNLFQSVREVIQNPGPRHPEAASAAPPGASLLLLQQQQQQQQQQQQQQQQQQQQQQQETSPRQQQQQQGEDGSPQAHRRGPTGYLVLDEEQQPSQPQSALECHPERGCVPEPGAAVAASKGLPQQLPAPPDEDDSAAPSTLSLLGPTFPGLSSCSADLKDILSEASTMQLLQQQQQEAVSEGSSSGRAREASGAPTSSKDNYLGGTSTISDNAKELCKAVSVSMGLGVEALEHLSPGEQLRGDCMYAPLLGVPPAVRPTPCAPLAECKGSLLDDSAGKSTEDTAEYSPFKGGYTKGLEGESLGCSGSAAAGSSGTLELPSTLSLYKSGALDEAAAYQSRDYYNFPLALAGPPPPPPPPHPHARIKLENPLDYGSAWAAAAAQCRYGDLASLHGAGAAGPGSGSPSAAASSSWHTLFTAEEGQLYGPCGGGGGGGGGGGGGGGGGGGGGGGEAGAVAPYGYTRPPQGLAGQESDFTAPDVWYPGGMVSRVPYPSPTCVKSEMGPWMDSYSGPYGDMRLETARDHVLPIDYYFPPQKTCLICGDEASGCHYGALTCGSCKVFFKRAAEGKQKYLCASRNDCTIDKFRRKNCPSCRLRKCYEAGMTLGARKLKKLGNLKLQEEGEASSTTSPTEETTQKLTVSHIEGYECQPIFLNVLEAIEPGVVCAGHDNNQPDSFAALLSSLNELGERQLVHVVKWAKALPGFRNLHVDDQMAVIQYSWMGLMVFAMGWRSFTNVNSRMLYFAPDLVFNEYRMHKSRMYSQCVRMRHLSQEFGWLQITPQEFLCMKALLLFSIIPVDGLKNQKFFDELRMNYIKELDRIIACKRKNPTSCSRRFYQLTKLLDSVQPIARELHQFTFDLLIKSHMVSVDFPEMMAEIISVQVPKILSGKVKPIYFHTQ", "test": "Inhibition of human Androgen receptor at 10 uM relative to control"}, "[18]": {"target": "Muscarinic acetylcholine receptor M3 (Homo sapiens) (UniProt P20309)", "sequence (P20309 whole entry, looked up)": "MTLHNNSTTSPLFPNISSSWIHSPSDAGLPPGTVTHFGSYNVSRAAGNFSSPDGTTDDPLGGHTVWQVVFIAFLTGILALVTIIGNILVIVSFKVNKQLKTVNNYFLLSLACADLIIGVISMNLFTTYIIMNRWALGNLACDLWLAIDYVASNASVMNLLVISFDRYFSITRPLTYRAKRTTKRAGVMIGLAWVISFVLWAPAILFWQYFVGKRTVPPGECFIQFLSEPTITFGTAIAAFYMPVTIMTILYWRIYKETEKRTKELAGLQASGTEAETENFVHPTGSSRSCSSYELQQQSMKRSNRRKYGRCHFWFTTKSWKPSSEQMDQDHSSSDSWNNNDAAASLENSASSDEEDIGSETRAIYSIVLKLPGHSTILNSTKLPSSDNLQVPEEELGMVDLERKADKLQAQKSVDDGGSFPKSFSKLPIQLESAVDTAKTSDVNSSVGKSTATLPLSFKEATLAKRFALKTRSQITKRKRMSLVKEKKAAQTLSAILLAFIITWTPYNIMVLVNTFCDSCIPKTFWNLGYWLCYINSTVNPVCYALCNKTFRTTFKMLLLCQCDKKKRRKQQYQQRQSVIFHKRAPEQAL", "test": "Inhibition of human muscarinic M3 receptor at 10 uM relative to control"}, "Homo sapiens [19]": {"species": "Homo sapiens", "test": "Selectivity ratio of IC50 for full length recombinant human PDE8B to IC50 for full length recombinant human PDE1A", "summary_of_the_method": "as §1"}, "[20]": {"target": "Muscarinic acetylcholine receptor M4 (Homo sapiens) (UniProt P08173)", "sequence (P08173 whole entry)": "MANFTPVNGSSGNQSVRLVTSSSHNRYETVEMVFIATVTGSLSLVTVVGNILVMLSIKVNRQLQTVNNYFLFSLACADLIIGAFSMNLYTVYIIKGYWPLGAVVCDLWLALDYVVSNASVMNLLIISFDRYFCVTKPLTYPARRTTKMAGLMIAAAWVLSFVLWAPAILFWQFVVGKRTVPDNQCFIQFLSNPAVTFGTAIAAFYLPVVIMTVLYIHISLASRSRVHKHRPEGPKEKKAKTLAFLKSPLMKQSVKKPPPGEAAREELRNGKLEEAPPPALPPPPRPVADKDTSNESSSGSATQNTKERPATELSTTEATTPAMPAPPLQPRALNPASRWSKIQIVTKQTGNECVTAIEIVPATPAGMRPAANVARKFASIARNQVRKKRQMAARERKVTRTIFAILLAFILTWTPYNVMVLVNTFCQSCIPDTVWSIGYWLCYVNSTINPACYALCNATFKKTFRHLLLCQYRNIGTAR", "test": "Inhibition of human muscarinic M4 receptor at 10 uM relative to control"}, "Rattus norvegicus [21]": {"species": "Rattus norvegicus", "test": "Displacement of [3H]batrachotoxinin from rat brain Sodium channel site 2 at 10 uM after 60 mins by scintillation counting analysis relative to control"}, "CYP2D6": {"target": "CYP2D6 (Homo sapiens, UniProt P10635)", "test": "Inhibition of CYP2D6 (unknown origin) at 10 uM relative to control", "format": "ADME"}, "[22]": {"target": "Somatostatin receptor type 4 (Homo sapiens) (UniProt P31391)", "sequence (P31391 whole entry)": "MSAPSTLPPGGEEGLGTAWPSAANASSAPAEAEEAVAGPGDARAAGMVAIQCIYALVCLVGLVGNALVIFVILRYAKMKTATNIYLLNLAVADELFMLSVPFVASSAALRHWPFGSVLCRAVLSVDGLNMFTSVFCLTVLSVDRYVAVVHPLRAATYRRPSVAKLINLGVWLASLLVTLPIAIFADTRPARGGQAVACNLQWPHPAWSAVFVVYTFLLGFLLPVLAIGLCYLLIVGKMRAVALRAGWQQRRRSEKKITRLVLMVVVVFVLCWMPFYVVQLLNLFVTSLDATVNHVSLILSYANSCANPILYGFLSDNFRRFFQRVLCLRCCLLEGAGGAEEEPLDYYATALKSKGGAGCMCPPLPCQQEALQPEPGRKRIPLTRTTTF", "test": "Inhibition of human Somatostatin 4 receptor at 10 uM relative to control"}, "[23]": {"target": "Endothelin-1 receptor (Homo sapiens) (UniProt P25101)", "sequence (P25101 whole entry)": "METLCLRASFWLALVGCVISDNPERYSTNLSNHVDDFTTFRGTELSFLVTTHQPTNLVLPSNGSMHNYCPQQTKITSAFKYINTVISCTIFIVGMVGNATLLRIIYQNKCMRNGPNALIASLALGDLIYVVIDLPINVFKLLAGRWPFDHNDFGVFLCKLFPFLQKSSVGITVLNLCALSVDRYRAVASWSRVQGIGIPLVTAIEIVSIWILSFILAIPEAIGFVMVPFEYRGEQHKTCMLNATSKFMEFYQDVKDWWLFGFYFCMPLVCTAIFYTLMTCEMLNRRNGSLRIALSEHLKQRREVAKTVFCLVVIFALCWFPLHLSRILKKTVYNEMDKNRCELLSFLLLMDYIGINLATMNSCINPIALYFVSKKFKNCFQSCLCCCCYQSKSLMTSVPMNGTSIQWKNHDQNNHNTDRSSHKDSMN", "test": "Inhibition of endothelin A receptor (unknown origin) at 10 uM relative to control"}}}
{"compound": "COc1ccc2c(N[C@@H](C)Cc3cc(C)[nH]n3)ncnc2c1OC", "values": [{"measurement": "efflux ratio", "setting": "BCRP (ABCG2)", "result": 84}, {"measurement": "Drug uptake(free)", "setting": "[1]", "result": "Bld"}, {"measurement": "Ratio IC50", "setting": "Homo sapiens [2]", "result": 14600}, {"measurement": "inhibition", "setting": "[3]", "result": "< 50", "unit": "%"}, {"measurement": "inhibition", "setting": "[4]", "result": "< 50", "unit": "%"}, {"measurement": "inhibition", "setting": "[5]", "result": "< 50", "unit": "%"}, {"measurement": "inhibition", "setting": "Rattus norvegicus [6]", "result": "< 50", "unit": "%"}, {"measurement": "Ratio", "setting": "[7]", "result": 0.04}, {"measurement": "Ratio IC50", "setting": "Homo sapiens [8]", "result": 1290}, {"measurement": "inhibition", "setting": "[9]", "result": "< 50", "unit": "%"}, {"measurement": "Drug uptake", "setting": "[10]", "result": "Bld"}, {"measurement": "Cp(f)", "setting": "[11]", "result": 40, "unit": "nM"}, {"measurement": "Ratio IC50", "setting": "Homo sapiens [12]", "result": 45}, {"measurement": "inhibition", "setting": "[13]", "result": "< 50", "unit": "%"}, {"measurement": "inhibition", "setting": "[14]", "result": "< 50", "unit": "%"}, {"measurement": "inhibition", "setting": "[15]", "result": "< 50", "unit": "%"}, {"measurement": "Ratio IC50", "setting": "Homo sapiens [16]", "result": 5970}, {"measurement": "inhibition", "setting": "[17]", "result": "< 50", "unit": "%"}, {"measurement": "inhibition", "setting": "[18]", "result": "< 50", "unit": "%"}, {"measurement": "Ratio IC50", "setting": "Homo sapiens [19]", "result": 369}, {"measurement": "inhibition", "setting": "[20]", "result": "< 50", "unit": "%"}, {"measurement": "inhibition", "setting": "Rattus norvegicus [21]", "result": "< 50", "unit": "%"}, {"measurement": "inhibition at 10 µM", "setting": "CYP2D6", "result": "< 50", "unit": "%"}, {"measurement": "inhibition", "setting": "[22]", "result": "< 50", "unit": "%"}, {"measurement": "inhibition", "setting": "[23]", "result": "< 50", "unit": "%"}]}
